Source: ChEMBL document CHEMBL3525897, “Metabolism and quantification of [(18)F]DPA-714, a new TSPO positron emission tomography radioligand” (Drug Metab Dispos, 2013)
One block for each compound: values may come before it.

Key:
[1] = Drug metabolism in baboon urine assessed as compound remaining measured at 180 mins by radio-HPLC analysis; type: ADME, tissue-based; conditions: papio anubis, read-out: Stability
Summary of the method: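 Baboon urine collected by catheter at 180 min after injection. 1 mL injected directly onto the plasma radio-HPLC system (C18, 0.1% TFA water/acetonitrile gradient).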

[2] = Chemical stability of the compound in saline; type: physicochemical; conditions: buffer
[3] = Metabolic stability of the compound in baboon plasma at 20 kBq/ml at 37 degC by radio-HPLC analysis; type: ADME, cell-free; conditions: papio anubis
Summary of the method: (§1)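 Plasma spiked with 20 kBq/mL [18F]DPA-714, triplicate. Extracted with acetonitrile at time zero, or after incubation at 37°C (190 min for baboon plasma). Parent peak area measured by radio-HPLC.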

Plasma = test: Metabolic stability of the compound in Sprague-Dawley rat plasma at 20 kBq/ml at 37 degC by radio-HPLC analysis; type: ADME, cell-free; summary of the method: as §1
Brain = test: Metabolic stability of the compound in Sprague-Dawley rat brain homogenate at 37 kBq at 37 degC by radio-HPLC analysis; type: ADME, tissue-based
Summary of the method: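 Rat brain sonicated in 0.1 M potassium phosphate, pH 7.4, at 4°C and spiked with 37 kBq [18F]DPA-714. Aliquots extracted with acetonitrile at time zero and after 180 min at 37°C. Analysed by radio-HPLC.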

[4] = Drug recovery in baboon by SPE method; type: ADME, organism-based; conditions: papio anubis, in vivo; read-out: Drug recovery
Summary of the method: (§2)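 Baboon arterial plasma, five samples per animal, n=3. 200 μL diluted to 400 μL with 4% HCl and loaded on HLB SPE cartridge. Washed with water, then 35/65 acetonitrile/water; parent eluted with acetonitrile. All fractions and cartridge counted. Parent given as % of eluted radioactivity or of initial sample. Compared with radio-HPLC; mono-exponential fit.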

[5] = Metabolic stability of the compound in baboon plasma assessed as compound remaining by SPE method; type: ADME, cell-free; conditions: papio anubis; summary of the method: as §2
[6] = Half life in baboon by SPE method; type: ADME, organism-based; conditions: papio anubis, in vivo; summary of the method: as §2
[7] = Half life in baboon by radio-HPLC analysis; type: ADME, organism-based; conditions: papio anubis, in vivo
Summary of the method: (§3)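 Isoflurane-anaesthetized baboons, 6 PET experiments. Arterial femoral plasma sampled 0-120 min and centrifuged at 4°C, then deproteinated with acetonitrile; pellet radioactivity counted and treated as metabolite. Supernatant run on radio-HPLC (C18 preparative, 0.1% TFA water/acetonitrile 20-80% over 10 min, 5 mL/min). Counts decay-corrected to injection. Parent fraction as % total; data fitted to two exponentials; mean ± sd.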

[8] = Retention time in baboon plasma by radio-HPLC analysis; type: ADME, cell-free; conditions: papio anubis; summary of the method: as §3
[9] = Drug metabolism in baboon assessed as compound remaining measured at 30 mins by radio-HPLC analysis; type: ADME, organism-based; conditions: papio anubis, in vivo; read-out: Stability; summary of the method: as §3
[10] = Drug metabolism in baboon assessed as compound remaining measured at 120 mins by radio-HPLC analysis; type: ADME, organism-based; conditions: papio anubis, in vivo; read-out: Stability; summary of the method: as §3
[11] = Biodistribution in baboon lung at 276 +/- 60 MBq, iv up to 90 mins by PET analysis; type: ADME, organism-based; conditions: papio anubis, in vivo, 1.5 h
Summary of the method: (§4)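 Whole-body PET (HR+) in male Papio anubis baboons after i.v. 276 ± 60 MBq (4.8 ± 2.1 nmol) [18F]DPA-714. 2D transmission scans for attenuation correction. 3D emission scans of 1 to 4 min per bed step, acquired up to 90 min post-injection. Uptake reported as SUVmax.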

[12] = Biodistribution in baboon heart at 276 +/- 60 MBq, iv up to 90 mins by PET analysis; type: ADME, organism-based; conditions: papio anubis, in vivo, 1.5 h; summary of the method: as §4
[13] = Biodistribution in baboon liver at 276 +/- 60 MBq, iv up to 90 mins by PET analysis; type: ADME, organism-based; conditions: papio anubis, in vivo, 1.5 h; summary of the method: as §4
[14] = Biodistribution in baboon gallbladder at 276 +/- 60 MBq, iv measured at 42 mins by PET analysis; type: ADME, organism-based, Gall bladder; conditions: papio anubis, in vivo, 0.7 h; summary of the method: as §4
[15] = Biodistribution in baboon spleen at 276 +/- 60 MBq, iv up to 90 mins by PET analysis; type: ADME, organism-based; conditions: papio anubis, in vivo, 1.5 h; summary of the method: as §4
[16] = Biodistribution in baboon kidney at 276 +/- 60 MBq, iv measured at 10 mins by PET analysis; type: ADME, organism-based; conditions: papio anubis, in vivo; summary of the method: as §4
[17] = Biodistribution in baboon urinary bladder at 276 +/- 60 MBq, iv up to 90 mins by PET analysis; type: ADME, organism-based; conditions: papio anubis, in vivo, 1.5 h; summary of the method: as §4
[18] = Biodistribution in baboon parotid gland at 276 +/- 60 MBq, iv up to 90 mins by PET analysis; type: ADME, organism-based; conditions: papio anubis, in vivo, 1.5 h; summary of the method: as §4
[19] = Biodistribution in baboon vertebral bodies at 276 +/- 60 MBq, iv up to 90 mins by PET analysis; type: ADME, organism-based; conditions: papio anubis, in vivo, 1.5 h; summary of the method: as §4
[20] = Biodistribution in baboon kidney at 276 +/- 60 MBq, iv measured at 90 mins by PET analysis; type: ADME, organism-based; conditions: papio anubis, in vivo, 1.5 h; summary of the method: as §4
[21] = Biodistribution in baboon duodenum at 276 +/- 60 MBq, iv by PET analysis; type: ADME, organism-based; conditions: papio anubis, in vivo; summary of the method: as §4
[22] = Biodistribution in Sprague-Dawley rat plasma at 32.1 +/- 2.8 MBq, iv measured at 120 mins by radio-HPLC analysis; type: ADME, organism-based; conditions: 32.1 MBq
Summary of the method: (§5)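 Male Sprague-Dawley rats (250-300 g) given 32.1 ± 2.8 MBq [18F]DPA-714 by tail vein and decapitated 120 min later. Brain sonicated twice in acetonitrile on ice, extracts pooled and concentrated. Plasma acetonitrile-deproteinated. Parent and radiometabolites separated by radio-HPLC (C18, 0.1% TFA water/acetonitrile gradient 20-80% B). Expressed as %ID/g. Thighbone cortex and marrow also counted. Mean ± sd of 2 experiments, 2 rats each.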

[23] = Biodistribution in Sprague-Dawley rat brain at 32.1 +/- 2.8 MBq, iv measured at 120 mins by radio-HPLC analysis; type: ADME, organism-based; conditions: 32.1 MBq; summary of the method: as §5
[24] = Ratio of drug level in brain to plasma in Sprague-Dawley rat at 32.1 +/- 2.8 MBq, iv measured at 120 mins by radio-HPLC analysis; type: ADME, organism-based; conditions: brain and plasma, 32.1 MBq, read-out: BPR; summary of the method: as §5
[25] = Biodistribution in Sprague-Dawley rat bone marrow at 32.1 +/- 2.8 MBq, iv measured at 120 mins by radio-HPLC analysis; type: ADME, organism-based; conditions: 32.1 MBq; summary of the method: as §5
[26] = Biodistribution in Sprague-Dawley rat thighbone cortex at 32.1 +/- 2.8 MBq, iv measured at 120 mins by radio-HPLC analysis; type: ADME, organism-based, Bone element; conditions: 32.1 MBq; summary of the method: as §5
[27] = Retention time of the compound by LC-MS analysis; type: physicochemical
Summary of the method: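 Separation of DPA-714 and its metabolites by LC-MS on reverse-phase Atlantis C18 column (2.1x150 mm) with electrospray ionization.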

Liver microsome [28] = test: Drug level in Sprague-Dawley rat liver microsomes treated with DPA-714 after 15 to 60 mins by LC-MS/MS analysis
[29] = Retention time in baboon plasma treated with [18F]DPA-714 by radio-HPLC analysis; type: ADME, cell-free; conditions: papio anubis; summary of the method: as §3
[30] = Drug metabolism in baboon liver microsomes assessed as N,N-diethyl-2-(2-(4-hydroxyphenyl)-5,7-dimethylpyrazolo[1,5-a]pyrimidin-3-yl)acetamide level after 15 to 60 mins by LC-MS/MS analysis; type: ADME; conditions: papio anubis
Summary of the method: (§6)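 Liver microsomes (rat, baboon, or pooled human from 10 donors), 1 mg protein/mL, with DPA-714 100 µM in 0.1 M potassium phosphate, pH 7.4. Preincubated 2 min at 37°C, then started with NADPH-generating system. Run 15, 30 and 60 min; rates from 30 min. Stopped with acetonitrile, filtered, analysed by LC-MS-MS. Rates in nmol/mg/min; mean ± sd of 5 duplicate experiments.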

Liver microsome [31] = test: Drug metabolism in human liver microsomes assessed as N-ethyl-2-(2-(4-(2-fluoroethoxy)phenyl)-5,7-dimethylpyrazolo[1,5-a]pyrimidin-3-yl)acetamide level after 15 to 60 mins by LC-MS/MS analysis; type: ADME; summary of the method: as §6
Liver microsome [32] = test: Drug metabolism in human liver microsomes assessed as N,N-diethyl-2-(2-(4-(2-fluoroethoxy)phenyl)-7-(hydroxymethyl)-5-methylpyrazolo[1,5-a]pyrimidin-3-yl)acetamide level after 15 to 60 mins by LC-MS/MS analysis; type: ADME; summary of the method: as §6
Liver microsome [33] = test: Drug metabolism in Sprague-Dawley rat liver microsomes assessed as N,N-diethyl-2-(2-(4-(2-fluoroethoxy)phenyl)-5-(hydroxymethyl)-7-methylpyrazolo[1,5-a]pyrimidin-3-yl)acetamide level after 15 to 60 mins by LC-MS/MS analysis; type: ADME; summary of the method: as §6
Liver microsome [34] = test: Drug metabolism in Sprague-Dawley rat liver microsomes assessed as N,N-diethyl-2-(2-(4-(2-fluoroethoxy)phenyl)-6-hydroxy-5,7-dimethylpyrazolo[1,5-a]pyrimidin-3-yl)acetamide level after 15 to 60 mins by LC-MS/MS analysis; type: ADME; summary of the method: as §6
Liver microsome [35] = test: Drug metabolism in Sprague-Dawley rat liver microsomes assessed as N-ethyl-2-(2-(4-(2-fluoroethoxy)phenyl)-5,7-dimethylpyrazolo[1,5-a]pyrimidin-3-yl)acetamide level after 15 to 60 mins by LC-MS/MS analysis; type: ADME; summary of the method: as §6
Liver microsome [36] = test: Drug metabolism in Sprague-Dawley rat liver microsomes assessed as N,N-diethyl-2-(2-(4-(2-fluoroethoxy)phenyl)-7-(hydroxymethyl)-5-methylpyrazolo[1,5-a]pyrimidin-3-yl)acetamide level after 15 to 60 mins by LC-MS/MS analysis; type: ADME; summary of the method: as §6
Liver microsome [37] = test: Drug metabolism in Sprague-Dawley rat liver microsomes assessed as N,N-diethyl-2-(2-(4-hydroxyphenyl)-5,7-dimethylpyrazolo[1,5-a]pyrimidin-3-yl)acetamide level after 15 to 60 mins by LC-MS/MS analysis; type: ADME; summary of the method: as §6
Liver microsome [38] = test: Drug metabolism in Sprague-Dawley rat liver microsomes assessed as N,N-diethyl-2-(2-(4-(2-fluoroethoxy)phenyl)-5,7-bis(hydroxymethyl)pyrazolo[1,5-a]pyrimidin-3-yl)acetamide level after 15 to 60 mins by LC-MS/MS analysis; type: ADME; summary of the method: as §6
Liver microsome [39] = test: Drug metabolism in Sprague-Dawley rat liver microsomes assessed as N-ethyl-2-(2-(4-(2-fluoroethoxy)phenyl)-5-(hydroxymethyl)-7-methylpyrazolo[1,5-a]pyrimidin-3-yl)acetamide level after 15 to 60 mins by LC-MS/MS analysis; type: ADME; summary of the method: as §6
[40] = Drug metabolism in baboon liver microsomes assessed as N,N-diethyl-2-(2-(4-(2-fluoroethoxy)phenyl)-7-(hydroxymethyl)-5-methylpyrazolo[1,5-a]pyrimidin-3-yl)acetamide level after 15 to 60 mins by LC-MS/MS analysis; type: ADME; conditions: papio anubis; summary of the method: as §6

SMILES: CCN(CC)C(=O)Cc1c(-c2ccc(OCC[18F])cc2)nn2c(C)cc(C)nc12 [DPA-714 F-18]
remaining at 3 h [1]: < 2%
Stability [2]: Stable
Stability [3]: 190 min
Stability (Plasma): 180 min
Stability (Brain): 180 min
recovery [4]: 94%
Stability [5]: 95%
half-life [6]: 12 min
half-life [7]: 19 min
Retention_time [8]: 10.083 min
remaining at 0.5 h [9]: 46%
remaining at 2 h [10]: 11%
SUVmax [11]: 5.67
SUVmax [12]: 7.42
SUVmax [13]: 6.28
SUVmax [14]: 7.31
SUVmax [15]: 7.57
SUVmax [16]: 12.7
SUVmax [17]: 6.5
SUVmax [18]: 1.93
SUVmax [19]: 1.99
SUV [20]: 4.6
Drug uptake [21]: Active
tissue uptake at 2 h [22]: 15%
tissue uptake at 2 h [23]: 85%
Kp at 2 h [24]: 11
tissue uptake at 2 h [25]: 65%
tissue uptake at 2 h [26]: 35%

SMILES: CCNC(=O)Cc1c(-c2ccc(OCC[18F])cc2)nn2c(C)cc(CO)nc12
Retention_time [29]: 7.25 min

SMILES: CCN(CC)C(=O)Cc1c(-c2ccc(O)cc2)nn2c(C)cc(C)nc12
Retention_time [27]: 15.05 min
Drug metabolism (Liver microsome [28]): metabolite_detected

Now from value to compound:

Retention_time [27]: 14.28 min
Drug metabolism (Liver microsome [28]): metabolite_detected
SMILES: CCN(CC)C(=O)Cc1c(-c2ccc(OCCF)cc2)nn2c(CO)cc(CO)nc12

Retention_time [27]: 15.85 min
Drug metabolism (Liver microsome [28]): metabolite_detected
SMILES: CCN(CC)C(=O)Cc1c(-c2ccc(OCCF)cc2)nn2c(CO)cc(C)nc12

Drug metabolism [30]: 0.64 nmol/mg/min
Drug metabolism (Liver microsome [31]): 0.45 nmol/mg/min
Drug metabolism (Liver microsome [32]): 0.57 nmol/mg/min
Drug metabolism (Liver microsome [33]): 0.89 nmol/mg/min
Drug metabolism (Liver microsome [34]): metabolite_detected
Drug metabolism (Liver microsome [35]): 0.82 nmol/mg/min
Drug metabolism (Liver microsome [36]): metabolite_detected
Drug metabolism (Liver microsome [37]): metabolite_detected
Drug metabolism (Liver microsome [38]): metabolite_detected
Drug metabolism (Liver microsome [39]): metabolite_detected
Drug metabolism [40]: 0.46 nmol/mg/min
SMILES: CCN(CC)C(=O)Cc1c(-c2ccc(OCCF)cc2)nn2c(C)cc(C)nc12 [DPA-714]
